Source: PubChem BioAssay AID463210 (The Scripps Research Institute Molecular Screening Center, 2010)
Screen size: about 330,000 compounds; about 300 (0.091%) were called active.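 How the source made its calls: active means percent activation above the screen-wide mean plus 3 SD (cut at about 25% in these data); inactive means the rest.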 Only a selection was taken, and actives are over-represented in it overall.

The compounds below were run against Caspase-7 (Homo sapiens) (UniProt P55210) (assay: activation of procaspase-7 enzyme – biochemical, absorbance, HTS, human, counter-screen for procaspase-3 activator project, primary screen (AID 463210)). Conditions: recombinant procaspase-7, Ac-DEVD-pNA absorbance 405 nm; at 8.5 µM; stronger effect = higher value; D23A/D198A/D206A triple mutant, cannot self-cleave; scale: DMSO 0, 5 µM enzyme 100.
Sequence of Caspase-7 (Homo sapiens) (P55210 whole entry D23A/D198A/D206A): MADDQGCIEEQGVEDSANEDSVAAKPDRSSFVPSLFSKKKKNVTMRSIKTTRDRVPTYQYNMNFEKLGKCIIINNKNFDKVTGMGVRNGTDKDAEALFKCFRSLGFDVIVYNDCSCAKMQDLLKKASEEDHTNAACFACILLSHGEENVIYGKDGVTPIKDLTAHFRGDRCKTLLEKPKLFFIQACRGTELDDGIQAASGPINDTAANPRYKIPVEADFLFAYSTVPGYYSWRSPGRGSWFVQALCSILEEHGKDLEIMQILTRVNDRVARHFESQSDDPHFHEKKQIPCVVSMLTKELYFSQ
Procedure, shortened: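 System: Uncleavable procaspase-7 mutant enzyme; Amount: 2 µM procaspase-7 mutant as dispensed; Schedule: 1 h compound preincubation, 2 h substrate cleavage, 25 °C; Measured by: 405 nm absorbance of p-nitroaniline; Evaluation: percent activation from buffer-corrected 0–120 min absorbance change; Control set: low DMSO alone, high DMSO plus 5 µM PC-7.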

`CCN(C(=O)COC(=O)c1ccc(COc2ccc3c(C)cc(=O)oc3c2)cc1)C1CCS(=O)(=O)C1` (configuration not stated) was tested. Which activation did it give?
Its activation is 11% (inactive).

How did the activation turn out when `CSCc1cc(N2CCOCC2)nc(SCc2ccc(Cl)cc2Cl)n1` was run?
The activation was -1.6% (inactive).

For `CN1CCN(c2ccccc2NC(=O)COc2ccc(C3CCCCC3)cc2)CC1`, which activation is on record?
Its activation is 6.3% (inactive).

How did the activation turn out when `N#Cc1ccccc1CN1C(=O)S/C(=C/c2cccn2-c2cccc(C(=O)O)c2)C1=O` was run?
The activation was -18.8% (inactive).

How did the activation turn out when `COc1cc(OC)cc(C(=O)NC2CCN(C(=O)N3c4ccccc4Sc4ccccc43)CC2)c1` was run?
Its activation is 2.43% (inactive).

`Cc1cccc(-n2c(SCC(=O)Nc3cccc(S(=O)(=O)NC4=NCCCCC4)c3)nc3ccccc3c2=O)c1C` was tested. Which activation did it give?
Its activation is -0.51% (inactive).

Which activation does the source give for `COc1ccc(/C=N/Nc2ccccc2C(=O)O)cc1` here?
Its activation is -19.5% (inactive).

How did the activation turn out when `CCCCCCCC[n+]1cccc(C(=O)N2c3c(nc(N)[nH]c3=O)NC(C)C2C)c1` (configuration not stated) was run?
The activation was -2.79% (inactive).

Which activation does the source give for `COc1ccccc1N1CCN(C(=O)c2ccc(NC3=NC4CS(=O)(=O)CC4S3)cc2)CC1` (configuration not stated) here?
The activation was 5.2% (inactive).

Which activation does the source give for `NC(=O)C1CCN(Cc2nc3c(Br)cc(Br)cc3c(=O)[nH]2)CC1` here?
The activation was -6.52% (inactive).

`CC(C(=O)NCC1CCCCC1)N(C)Cc1cccc(Cl)c1` (configuration not stated) was tested. Which activation did it give?
Its activation is -2.02% (inactive).

With `O=C(NC1CCc2ccccc21)C12CN(Cc3ccccc3)CC1C(c1cccc([N+](=O)[O-])c1)=NO2` (configuration not stated) as the compound, how does the activation read?
Its activation is 7.39% (inactive).

With `CC1=C(N2CCN(c3ncccn3)CC2)CCC1=O` as the compound, how does the activation read?
The activation was -1.68% (inactive).

With `Cn1cnnc1SCc1nnc(-c2ccccc2Br)o1` as the compound, how does the activation read?
Its activation is 2.67% (inactive).

`CCn1c(O)c2ccc(C(=O)N=NC(=O)c3cccnc3)cc2c1O` was tested. Which activation did it give?
Its activation is -2.1% (inactive).

How did the activation turn out when `O=C(COc1ccccc1Cl)N1N=C(c2cccs2)CC1c1ccco1` (configuration not stated) was run?
The activation was -20% (inactive).

`O=S(=O)(Oc1ccccc1C(=S)N1CCOCC1)c1ccc(Cl)cc1` was tested. Which activation did it give?
The activation was 5.11% (inactive).

Which activation does the source give for `COc1ccccc1CNC(=O)COC(=O)CNS(=O)(=O)c1ccc(NC(C)=O)cc1` here?
The activation was 7.44% (inactive).

For `COc1ccccc1N=C(C)C1=C(O)COC1=O`, which activation is on record?
Its activation is 0.79% (inactive).

`CCN(CC)c1ccc(C(=O)Nn2c(C)nc3ccccc3c2=O)cc1` was tested. Which activation did it give?
The activation was -1.52% (inactive).

Which activation does the source give for `COc1ccc(Nc2ncc(C(=O)N3CCN(c4ccccc4OC)CC3)c3ccccc23)cc1` here?
The activation was 49.2% (active).

`CCn1c(N)c(Br)c(=O)[nH]c1=O` was tested. Which activation did it give?
Its activation is 12.7% (inactive).

For `COc1ccc(C(=O)N2CCCCC2C(=O)Nc2ccc(-n3nc(C)cc3C)cc2)o1` (configuration not stated), which activation is on record?
Its activation is 0.38% (inactive).

For `CCN(CCNC(=O)C1=C(C)C(=O)OC12CCC(C)CC2)c1ccccc1` (configuration not stated), which activation is on record?
The activation was -6.83% (inactive).

For `CCCNC(=S)N1CCCC(c2nc3ccccc3[nH]2)C1` (configuration not stated), which activation is on record?
The activation was 6.91% (inactive).

`O=C(COc1cccc2c1CCNC2=O)NC1CCCCC1` was tested. Which activation did it give?
Its activation is -3.37% (inactive).

How did the activation turn out when `Cc1ccc2c(CC(=O)NCc3cccs3)coc2c1` was run?
The activation was -3.04% (inactive).

How did the activation turn out when `O=C1OCCN1C(=O)[C@H]1[C@H](c2ccc(Cl)cc2)C(c2cccc(Cl)c2)=NN1c1ccc(Br)cc1` was run?
The activation was 10.5% (inactive).

For `COc1ccc(S(=O)(=O)NCCOc2ccccc2)cc1F`, which activation is on record?
Its activation is -0.02% (inactive).

How did the activation turn out when `CC(=O)N[C@@H](C)C(=O)N1CCC(n2nccc2NC(=O)CCCc2ccccc2)CC1` was run?
The activation was 8.17% (inactive).

How did the activation turn out when `COc1ccccc1N1CCN(c2nc(C)cc(=O)[nH]2)CC1` was run?
The activation was 14.3% (inactive).

How did the activation turn out when `CCOC(=O)c1cccc(NC(=O)c2ccc(F)cc2F)c1` was run?
Its activation is -3.97% (inactive).

How did the activation turn out when `Cc1cc(C)c(C)c(S(=O)(=O)N2CCN(C(=O)c3ccc4c(=O)n5c(nc4c3)CCC5)CC2)c1C` was run?
Its activation is 0.83% (inactive).

Which activation does the source give for `COc1ccc(CSc2nc(N3CCOCC3)c3c(c2C#N)CC(C)(C)OC3)cc1` here?
The activation was -0.56% (inactive).

How did the activation turn out when `CC(C(=O)NCCc1ccc(S(N)(=O)=O)cc1)N1C(=O)CC(C)(C)Sc2ccccc21` (configuration not stated) was run?
Its activation is -4.12% (inactive).

`COc1cccc(C(=O)n2ccc(-c3cccs3)n2)c1` was tested. Which activation did it give?
The activation was 7.3% (inactive).

With `O=[N+]([O-])c1cc(Cl)cc(/C=N/NC(=S)Nc2cc(S(=O)(=O)N3CCOCC3)ccc2Cl)c1O` as the compound, how does the activation read?
Its activation is -6.79% (inactive).

How did the activation turn out when `COC(=O)c1ccc(CN2CCN(CCCc3ccccc3)C(CCO)C2)cc1` (configuration not stated) was run?
The activation was 2.25% (inactive).

`O=C1OCCN1C(=O)[C@H]1[C@H](c2ccccc2)C(c2ccc(F)cc2)=NN1c1ccccc1` was tested. Which activation did it give?
Its activation is -10.3% (inactive).

For `CC(=O)c1ccc(OC(=O)N2CCOCC2)cc1`, which activation is on record?
The activation was -1.27% (inactive).

How did the activation turn out when `Cn1c(C(=O)O)ccc1S(=O)(=O)N(Cc1ccccc1)Cc1ccccc1` was run?
The activation was -2.76% (inactive).

For `CC1(C)C(C=C(Cl)Cl)C1C(=O)NC(O)C(=O)c1ccccc1` (configuration not stated), which activation is on record?
Its activation is 6.56% (inactive).
